STAT1 blocker: STAT1 signaling inhibitors, primary screen, cell-based, HTS, luciferase reporter; NIH 3T3 STAT1-luciferase reporter, IFN-gamma, luminescence; inhibition, % at 5.5 µM; 200,000 compounds, 0.35% hits; AID 920, 2007;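 active = inhibition above a set limit, the mean inhibition across all tested compounds plus 3 SD, cut at about 34% in these data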;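 note: 0% = IFN-gamma with DMSO and 100% = IFN-gamma with 300 µM nifuroxazide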
STAT3 inh-1: IL-6 driven STAT3 reporter inhibitors, primary screen, U3A cells, luciferase, luminescence, MLSCN library; IL-6 STAT3-luciferase reporter; host cell line lacks STAT1; inhibition, % at 5.5 µM; 190,000 compounds, 0.89% hits;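 active = inhibition above the mean inhibition across all screened compounds plus 3 SD, cut at about 44% in these data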;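 note: 0% = DMSO only wells and 100% = 100 µM nifuroxazide control wells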
STAT1 activator: STAT1 signaling activators, primary screen, cell-based, HTS, luciferase reporter. activation (% of control), % at 5.5 µM. 200,000 compounds, 2.6% hits. NIH 3T3 STAT1-luciferase reporter, IFN-gamma, luminescence; 100% = IFN-gamma alone, no compound;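 active = activation above the screen-wide mean activation plus 3 SD, cut at about 130% in these data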;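 note: raw ratio to IFN-gamma control signal so 100% means no change and 0% no light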
STAT3 act: IL-6 driven STAT3 reporter potentiators, primary screen, U3A cells, luciferase, luminescence, MLSCN library; IL-6 STAT3-luciferase reporter; 100% = signal with IL-6 EC80 alone; 190,000 compounds, 0.91% hits; activation (% of control), % at 5.6 µM;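 active = activation above the screen-wide mean of compound activation plus 3 SD, cut at about 130% in these data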;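 note: 0% = background luminescence of wells with medium and substrate only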
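Material: STAT1-lacking human U3A cells, STAT3 luciferase reporter | Benchmarks: IL-6-only wells as 100% reference | Probe or stimulus: IL-6 (33 ng/mL) | Timing: Compound 1 h, then IL-6 6 h at 37 °C | Detection: Luminescence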
NF-kB expr up: activators of NF-kB expression in neurons, primary screen, cell-based, HTS. human neuronal cells, NF-kB reporter expression; active compounds read high. fold change at 12.5 µM. 190,000 compounds, 1.6% hits. AID 1239, 2008; in the data active = fold change above about 3.3
APP 5'UTR act: activators of APP 5'UTR luciferase reporter, primary screen, SH-SY5Y cells. SH-SY5Y APP 5'UTR luciferase reporter, luminescence; zero percent = DMSO vehicle wells. activation, % at 2 µM. 190,000 compounds, 1% hits. AID 1276, 2008;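 active = activation above a set limit, based on mean plus 3 SD of controls, cut at about 140% in these data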
STAT3 inh-2: STAT3 reporter inhibitors, retest of hits, confirmation, U3A cells, luciferase, luminescence. shares compounds with STAT3 inh-1. IL-6 STAT3 luciferase reporter; cell line lacks STAT1. inhibition, % at 5.7 µM. 1,200 compounds, 45% hits. AID 1265, 2008;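 active = inhibition above the hit cutoff computed for the primary STAT3 screen, cut at about 44% in these data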;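 note: 0% = IL-6 plus DMSO and 100% = IL-6 plus nifuroxazide control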
NFkB inh 2: NF-kB reporter inhibitors in human cells, confirmation, counter-screen for STAT3 inhibitor project, cell-based, HEK293T, luciferase, TNF-alpha stimulus; shares compounds with STAT3 inh-1; TNF-alpha induced; inhibition, % at 5.7 µM; 1,200 compounds, 36% hits;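 active = inhibition above the mean of solvent-only control wells plus 3 SD, cutoff set per campaign, cut at about 13% in these data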;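 note: 0% = TNF-alpha with DMSO and 100% = TNF-alpha with MG high control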
STAT1 inh STAT3c: STAT1 reporter inhibitors, IFN-gamma induced, confirmation, counter-screen for STAT3 inhibitor project, cell-based, NIH 3T3, luciferase luminescence | shares compounds with STAT3 inh-1 | NIH 3T3 STAT1-luciferase reporter | inhibition, % at 5.7 µM | 1,200 compounds, 27% hits;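 active = inhibition above the mean plus 3 SD of solvent-only control wells, limit set per screening run, cut at about 16% in these data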;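 note: 0% = DMSO with IFN-gamma and 100% = nifuroxazide control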
Starred values were filed as active, the others as inactive; . = not tested or not shown; ! = not active in a repeat. The list is not random: actives were taken first. Their share in the collection is about 4.9%.

SMILES | STAT1 blocker | STAT3 inh-1 | STAT1 activator | STAT3 act | NF-kB expr up | APP 5'UTR act | STAT3 inh-2 | NFkB inh 2 | STAT1 inh STAT3c
CC1=Nc2ccccc2N=C(NC(=O)c2ccccc2)C1c1ccc(Cl)cc1 (stereo not drawn) | 12 | 10 | 88 | 95 | 0.57 | 5 | . | . | .
Cc1ccc(NC2=Nc3ccccc3CC2)cc1 | 5 | 44* | 95 | 67 | 3.7* | 179* | 32 | -10 | -62
CN(C(=S)NC(=O)Cc1ccccc1)c1ccccc1 | -8 | 16 | 108 | 93 | 1.4 | 19 | . | . | .
CCOC(=O)c1sc(NC(=O)Cc2ccc(C)cc2)nc1C | 3 | 15 | 96 | 93 | 1 | 1 | . | . | .
Nc1n[nH]c(-c2ccccc2[N+](=O)[O-])n1 | -10 | -9 | 109 | 105 | 1.1 | -13 | . | . | .
O=C(Nc1ccc(Br)cc1)c1ccc(F)c(S(=O)(=O)NCc2cccs2)c1 | 17 | 57* | 84 | 52 | 0.73 | 0 | 69* | 17* | 16*
Cc1ccc(-c2nn(-c3ccccc3)cc2/C=N/NC(=O)c2ccc(Br)o2)cc1 | -4 | 46* | 103 | 69 | 0.95 | 10 | 28 | 10 | -11
Cc1nn2cc(-c3ccc(Cl)cc3)nc2s1 | -20 | 52* | 118 | 60 | 8* | 158* | 12 | -35 | -146
COc1cccc(N=C(N)N)c1 | 0 | 11 | 99 | 92 | 1.1 | -9 | . | . | .
COC(=O)N/N=C/c1c[nH]c2ccccc12 | -6 | -35 | 106 | 132 | 1.3 | 10 | . | . | .
CC1CCN(c2c(NCc3ccc(C(=O)N4c5ccccc5CC4C)cc3)c(=O)c2=O)CC1 (stereo not drawn) | 26 | 6 | 76 | 99 | 0.8 | -14 | . | . | .
O=C(COc1ccc(Cl)cc1Cl)Nc1ccc(Cl)cn1 | -43 | 66* | 142* | 48 | 4.5* | 181* | 33 | -22 | -94
COc1ccccc1NC(=S)NC1CCC(CC2CCC(NC(=S)Nc3ccccc3OC)CC2)CC1 (stereo not drawn) | -2 | -12 | 102 | 106 | 1.1 | -9 | . | . | .
Cc1nc2c(=O)[nH]c3ccccc3c2o1 | -5 | -2 | 106 | 102 | 1.6 | 10 | . | . | .
O=C1C(C=Nc2ccccc2O)=C(O)c2ccccc21 | 2 | 49* | 98 | 59 | 5* | 114 | -57 | -30 | -11
COc1ccc(C(=O)N2CCN(Cc3nc(CC4CC4)no3)CC2)cc1 | -1 | 11 | 100 | 94 | 0.98 | 6 | . | . | .
Cn1cc(Br)c(C(=O)NNC(=O)Nc2ccccc2C(F)(F)F)n1 | -5 | 0 | 103 | 103 | 1.2 | -3 | . | . | .
CCc1c(C)sc(NC(=S)N2CC(C)OC(C)C2)c1C(=O)OC (stereo not drawn) | -6 | 8 | 105 | 104 | 1.1 | 11 | . | . | .
Clc1ccc2nc(-c3ccc(Br)s3)cn2c1 | 5 | 58* | 96 | 51 | 3.5* | 230* | -31 | -34 | -140
CCOc1ccccc1OCCn1ncc2ccc(OC)c(OC)c2c1=O | -2 | 3 | 102 | 101 | 1.2 | 6 | . | . | .
c1ccc(-c2nc3ccccc3o2)nc1 | -28 | 6 | 126 | 98 | 1.4 | 48 | . | . | .
Cc1nn(Cc2ccccc2)c(Cl)c1C(=O)NCc1ccco1 | 10 | -10 | 90 | 111 | 0.95 | -10 | . | . | .
CC(=O)c1cc(-c2ccccc2)n(CCC(=O)NC(C)(C)C)c1C | 3 | 11 | 97 | 97 | 1.4 | -6 | . | . | .
CC(=O)N1CCc2cc(S(=O)(=O)NC3CCCc4ccccc43)ccc21 (stereo not drawn) | 19 | 48* | 83 | 62 | 0.7 | 1 | 46* | 1 | 9
Cc1cc(Cl)c(S(=O)(=O)N2CCSCC2)cc1OCC(=O)NC1CCCCC1 | 3 | 67* | 97 | 46 | 0.72 | -20 | 67* | 15* | 10
SMILES | STAT1 blocker | STAT3 inh-1 | STAT1 activator | STAT3 act | NF-kB expr up | APP 5'UTR act | STAT3 inh-2 | NFkB inh 2 | STAT1 inh STAT3c
Cc1cccc2nc(CSc3ncccc3C(=O)O)cn12 | 2 | 4 | 98 | 97 | 0.87 | 12 | . | . | .
Cc1sc(=NC(=O)c2ccco2)n(C)c1-c1ccc(F)cc1 | -30 | 26 | 127 | 86 | 3 | 126 | . | . | .
COc1ccc2cc3cc(C(=O)Nc4cc(OC)c(OC)c(OC)c4)oc3nc2c1 | 0 | 46* | 100 | 64 | 0.32 | -5 | 33 | 8 | -17
Cc1nc2nc(-c3ccc(Cl)cc3)cn2nc1C | 6 | 66* | 94 | 47 | 3.3* | 85 | 40 | -13 | -84
Oc1ccccc1-c1cc(-c2ccc3c(c2)OCCO3)n[nH]1 | -14 | 55* | 111 | 57 | 8.9* | 211* | 21 | -44 | -29
Cc1ccc(-c2nc(N)sc2-c2ccccc2)cc1C | 16 | 9 | 86 | 95 | 0.83 | -1 | . | . | .
CC1CCC(C(C)C)C(OC(=O)Cn2c(-c3ccccc3)[n+](C)c3ccccc32)C1 (stereo not drawn) | 20 | 53*! | 82 | 57 | 0.77 | 19 | 34 | 3 | 22*
CCOc1ccc(/C=N/NC(=O)c2[nH]ncc2Br)c(O)c1 | -19 | 48* | 116 | 61 | 4.4* | 24 | 18 | -15 | -77
CCSc1ccc(-c2ccc(C)cc2)nn1 | 1 | 47* | 98 | 65 | 6.6* | 187* | 12 | -32 | -98
CNc1nc2cc([N+](=O)[O-])c([N+](=O)[O-])cc2nc1NC | 20 | 72* | 82 | 39 | 0.77 | 18 | 65* | 28* | 20*
O=C(Nc1cc(S(=O)(=O)N2CCCCC2)ccc1Cl)c1ccccc1NS(=O)(=O)c1ccc(F)cc1 | 26 | 51* | 77 | 58 | 0.35 | 1 | 36 | 18* | 29*
O=C(O)c1ccc2nc(-c3ccccc3)sc2c1 | 36* | 79* | 68 | 36 | 9.1* | 44 | 46* | 18* | -30
O=C(CC1C(=O)NCCN1CC1CCCCC1)NCc1cccc(F)c1F (stereo not drawn) | -18 | -6 | 115 | 107 | 1.1 | 24 | . | . | .
Cc1ccc(C)c(NC(NC(=O)c2ccccn2)C(Cl)(Cl)Cl)c1 (stereo not drawn) | -2 | -2 | 100 | 103 | 1.1 | 9 | . | . | .
